Compound activity deposited in PubChem BioAssay by several laboratories.
PostGolgi ctrl = inhibits growth of the yeast control strain; 98,000 tested, 5% active; efflux-deficient yeast background strain, growth absorbance A615, 16 h; AID 738; inhibition, % at 10 µM
EphB4 antag = blocks human EphB4 binding to ephrin-B2; P54760; EphB4 LBD / TNYL-RAW-Alexa532 peptide, fluorescence polarization; inhibition, % at 7 µM; 97,000 tested, 0.15% active; AID 720;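 active = inhibition above the screen-wide mean inhibition plus 3 SD, cut at about 15% in these data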;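 note: 0% = DMSO wells and 100% = excess unlabeled TNYL-RAW peptide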
Ecoli WT expand = growth inhibitors of E. coli BW25113 wild type. AID 710. growth inhibition, % at 100 µM. 98,000 tested, 0.15% active. OD600 absorbance;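 active = growth inhibition above about 50% at one test dose, limit read from the data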;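 note: growth measured after 20 h incubation at 37 °C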
tolC growth inh = blocks growth of E. coli BW25113 tolC mutant; 65,000 tested, 2.2% active; growth inhibition, % at 10 µM (by protocol); AID 573; OD615;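 active = growth inhibition at or above a cutoff equal to the mean over every tested compound plus 3 SD, cut at about 60% in these data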;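 note: growth measured after 20 h incubation at 37 °C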
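Material: E. coli BW25113 ΔtolC::kan, tolC deletion mutant strain. Measure: percent growth inhibition. Schedule: 37 °C, 20 h exposure. Doses: single-point testing at 10 µM. Signal: A615 absorbance measurement. Buffer or medium: kanamycin-containing LB broth (50 µg/mL).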
PostGolgi yeast = growth inhibition of a yeast mutant, post-Golgi transport screen; post-Golgi transport phenotypic cell assay; inhibition, % at 10 µM; 98,000 tested, 0.9% active; AID 739;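 note: yeast cells grown in 1536-well plates; yeast grown about 18 h at 30C before absorbance read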
* hit, by the source's call; · = no result shown. Only some compounds are listed: those with a hit (about 6% of all), similar ones and a draw of the others. Cut-off read from the data, not from the text of the source, unless noted: active = inhibition above about 30%; inactive = the rest.

SMILES	PostGolgi ctrl	EphB4 antag	Ecoli WT expand	tolC growth inh	PostGolgi yeast
CC1Cc2ccccc2N1C(=O)CSc1nnc2c(n1)[nH]c1ccc(F)cc12 (centres undefined)	·	5.2	·	·	·
FC(F)Sc1ccc(NC(=S)NCC2CCCCC2)cc1	38.2*	4.2	11.0	·	36.4*
CCOC(=O)CSc1cc(CS(=O)c2ccc(Cl)cc2)nc(-c2ccccc2)n1 (centres undefined)	32.0*	-4.6	-11.0	·	20.2
COc1ccc(-c2cc(-c3ccc(F)cc3)nc(N3CCN(C)CC3)n2)cc1	31.5*	0.9	-4.0	-7.8	20.4
CC(=O)Nc1ccc(S(=O)(=O)N(Cc2ccccc2)C(C)C)cc1	13.6	1.0	10.0	·	-1.6
O=C(NCc1ccccn1)Nc1ccc(Cl)c(Cl)c1	46.5*	4.6	11.0	35.7	-9.4
Cc1ccc(-c2cc(C(F)F)n3ncc(C(=O)Nc4ccc(S(=O)(=O)Nc5ccccc5C)cc4)c3n2)cc1	1.9	3.0	-12.0	·	0.5
O=C(Oc1ccc(Cl)c2cccnc12)N1CCCCC1	7.3	·	2.0	-9.7	-2.7
CCC(Sc1nc2ccccc2s1)C(=O)Nc1cc(C)on1 (centres undefined)	·	-0.4	·	·	·
CC(C)(C)NC(=O)C(c1ccccn1)N(C(=O)c1ccc2c(c1)OCCO2)C1CCCC1 (centres undefined)	30.6*	-5.5	3.0	-8.2	3.5
O=C(O)CSC1CC(=O)N(c2ccc(Cl)cc2)C1=O (centres undefined)	·	·	·	-12.4	·
Nc1c(C(=O)NCc2ccco2)sc2nc(N3CCOCC3)c3c(c12)CCCC3	33.2*	1.3	-3.0	2.4	-1.4
COC(=O)c1ccc(COc2ccc3c(C)c(C)c(=O)oc3c2C)o1	-3.3	21.6*	-7.0	3.9	-7.5
S=c1nc(-c2ccccc2)n(Cc2ccco2)c2c1CCCC2	4.9	-2.8	3.0	-3.5	-4.9
COc1cc(SC)ccc1C(=O)Nc1ccc(S(=O)(=O)N2CCCC2)cc1	1.1	·	-9.0	-10.6	7.5
O=C(CSc1nnc(-c2ccccn2)n1Cc1ccccc1)NC1CCCC1	1.1	15.8*	4.0	13.4	18.2
CC(C)(C)c1ccc(-c2nnc(SCCC#N)n2C2CCCC2)cc1	47.6*	-5.8	-10.0	61.1*	-0.3
CCCC(=O)O[C@H]1C[C@@H](C)N(C(=O)c2ccccc2)c2ccc(C)cc21	38.9*	3.3	10.0	·	-1.6
N#Cc1c(NCCN)nc(-c2ccccc2)c2c1CCCC2	3.5	-6.0	46.0	·	-3.4
Cc1cc(N2CCN(C)CC2)nc2ccc(NC(=O)c3ccc(Br)o3)cc12	32.1*	·	9.0	11.4	16.6
O=C1c2ccccc2C(=O)N1CCC(c1ccc(F)cc1)c1ccco1 (centres undefined)	3.9	-1.8	4.0	76.8*	-0.2
CC(C)(C)NC(=O)C(c1ccco1)N(C(=O)Cn1nnc(-c2ccc(F)cc2)n1)c1ccccc1 (centres undefined)	·	-3.8	·	·	·
Cc1ccc(C2CN=NC23CCc2ccccc2C3=O)cc1 (centres undefined)	14.8	0.8	2.0	·	-6.4
CCOc1ccc(S(=O)(=O)n2cc(-c3ccc(F)cc3)c(N)n2)cc1	11.8	12.4	-8.0	·	-5.7
Clc1ccc(-c2cnc(Oc3ccccc3)nc2)cc1	-7.8	-2.6	-8.0	·	33.1*
SMILES	PostGolgi ctrl	EphB4 antag	Ecoli WT expand	tolC growth inh	PostGolgi yeast
O=C(CN(c1ccc(F)cc1)S(=O)(=O)c1ccc2c(c1)OCCO2)Nc1ccccc1	7.4	-1.0	2.0	·	32.8*
O=C(NCc1ccco1)c1ccc2c(c1)C(=O)N(Cc1ccccc1)C2=O	44.2*	1.9	4.0	13.6	-4.1
COc1cc(CNCc2ccccn2)ccc1OCc1cccc(Cl)c1	0.6	2.6	21.0	·	6.0
Cc1ccc(C(=O)Nc2ccccc2-c2ccccc2)o1	35.4*	4.2	5.0	·	5.8
O=C(Nc1ccc(F)cc1)NC1(C(=O)NCc2ccc3c(c2)OCO3)CCCCC1	·	-3.3	·	·	·
CCOc1ccccc1-c1nnc(SCC(=O)Nc2ccccc2)o1	43.3*	4.0	-6.0	25.0	-5.8
Cc1cc(C)c(S(=O)(=O)NCc2cn3c(C)csc3n2)c(C)c1	-2.1	-5.9	-1.0	2.7	-12.4
O=S(=O)(Nc1nc(CN2CCOCC2)nc2sc3c(c12)CCCC3)c1cc(F)ccc1F	11.6	4.9	0.0	11.7	3.1
Cc1onc(-c2ccccc2Cl)c1C(=O)N1CCCc2ccccc21	16.0	-2.1	-4.0	16.4	-10.2
